From ChEMBL document CHEMBL1135734, “Side-chain lactam-bridge conformational constraints differentiate the activities of salmon and human calcitonins and reveal a new design concept for potent calcitonin analogues” (J Med Chem, 2002)
Positions of bridges follow the written chain, without caps; N, C: chain ends. Non-standard residues stand in square brackets, D forms with d. Residues, ends and D or L forms follow the SMILES beside them. Nle = CCCC[C@H](N)C(=O)O; Orn = NCCC[C@H](N)C(=O)O

Legend:
[1] = molecular target: T1, Calcitonin receptor (Rattus norvegicus) (UniProt P32214); test: Affinity for calcitonin receptor of rat brain relative to [125I]-salmon calcitonin
T1 sequence (whole entry): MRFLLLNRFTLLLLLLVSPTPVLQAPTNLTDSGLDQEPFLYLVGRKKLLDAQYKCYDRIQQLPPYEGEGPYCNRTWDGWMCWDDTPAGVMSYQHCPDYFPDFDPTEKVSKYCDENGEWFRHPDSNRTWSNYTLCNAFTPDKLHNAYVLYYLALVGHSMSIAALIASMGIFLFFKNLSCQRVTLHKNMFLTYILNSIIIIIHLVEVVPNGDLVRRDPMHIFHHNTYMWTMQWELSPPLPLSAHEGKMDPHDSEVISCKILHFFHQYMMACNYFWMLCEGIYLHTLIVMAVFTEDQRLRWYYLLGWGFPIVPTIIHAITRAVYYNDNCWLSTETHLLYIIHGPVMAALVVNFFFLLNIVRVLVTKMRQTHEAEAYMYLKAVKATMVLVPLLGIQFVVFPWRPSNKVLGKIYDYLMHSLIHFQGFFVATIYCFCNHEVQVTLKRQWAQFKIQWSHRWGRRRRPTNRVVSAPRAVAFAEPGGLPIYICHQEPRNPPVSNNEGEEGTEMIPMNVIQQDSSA
Procedure, shortened: (§1)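 Male Sprague–Dawley rat (250–350 g) brain membranes (~0.63 mg protein/tube) were shaken on ice for 30 min with 10 pM final [125I-Tyr22]sCT and competitor in 50 mM Tris-HCl pH 7.4 with 34 μM bacitracin. Tubes were centrifuged and the pellets washed, SDS-solubilized and scintillation counted. Nonspecific binding was taken with 1 μM sCT. IC50 came from probit analysis, and relative affinity set sCT = 100%.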

[2] = molecular target: T2, Calcitonin receptor (Homo sapiens) (UniProt P30988)
T2 sequence (whole entry): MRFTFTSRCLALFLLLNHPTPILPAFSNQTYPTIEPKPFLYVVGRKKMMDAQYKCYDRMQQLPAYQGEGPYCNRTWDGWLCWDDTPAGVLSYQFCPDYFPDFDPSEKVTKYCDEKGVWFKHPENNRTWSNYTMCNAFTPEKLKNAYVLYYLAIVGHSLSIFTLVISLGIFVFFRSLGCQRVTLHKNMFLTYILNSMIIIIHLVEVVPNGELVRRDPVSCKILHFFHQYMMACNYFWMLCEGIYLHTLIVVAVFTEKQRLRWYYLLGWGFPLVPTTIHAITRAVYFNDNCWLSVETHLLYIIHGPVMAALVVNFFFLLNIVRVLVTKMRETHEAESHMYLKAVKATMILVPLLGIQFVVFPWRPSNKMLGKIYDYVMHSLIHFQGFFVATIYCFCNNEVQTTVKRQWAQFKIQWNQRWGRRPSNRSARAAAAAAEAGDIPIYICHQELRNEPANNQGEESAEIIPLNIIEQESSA

[3] = molecular target: T3, Calcitonin receptor (Homo sapiens, UniProt P30988); test: Inhibition of [125I]-salmon calcitonin (sCT) binding to human calcitonin receptor I1 expressed in HEK293 cells; assay type: cell-based
T3 sequence (P30988 whole entry): T2 sequence (whole entry)

[4] = molecular target: T4, Calcitonin receptor (Rattus norvegicus, UniProt P32214); test: Displacement of [125I]-salmon calcitonin (sCT) from calcitonin receptor of rat brain; procedure, shortened: as §1
T4 sequence (P32214 whole entry): T1 sequence (whole entry)

| Compound | Relative affinity [1] | ED50 [2] [nM] | Ki ([3]; hek293) [nM] | IC50 [4] [nM] | Ki [3] [nM] |
| --- | --- | --- | --- | --- | --- |
| CCCC[C@H](NC(=O)[C@H](Cc1c[nH]cn1)NC(=O)[C@H](CC(C)C)NC(=O)[C@H](CCCCN)NC(=O)[C@H](CC(N)=O)NC(=O)[C@H](CC(C)C)NC(=O)[C@H](CCC(=O)O)NC(=O)[C@H](CCC(N)=O)NC(=O)[C@H](CO)NC(=O)[C@H](CC(C)C)NC(=O)[C@H](CCCCN)NC(=O)CNC(=O)[C@H](CC(C)C)NC(=O)[C@@H](NC(=O)[C@H](CS)NC(=O)[C@@H](NC(=O)[C@H](CO)NC(=O)[C@H](CC(C)C)NC(=O)[C@H](CC(N)=O)NC(=O)[C@H](CO)NC(=O)[C@@H](N)CS)[C@@H](C)O)C(C)C)C(=O)N[C@@H](Cc1ccc(O)cc1)C(=O)N1CCC[C@@H]1C(=O)N[C@@H](CCCN=C(N)N)C(=O)N[C@H](C(=O)N[C@@H](CC(N)=O)C(=O)N[C@H](C(=O)NCC(=O)N[C@@H](CO)C(=O)NCC(=O)N[C@H](C(=O)N1CCC[C@@H]1C(N)=O)[C@@H](C)O)[C@@H](C)O)[C@@H](C)O | 92 | 0.046 | – | – | – |
| CC(C)C[C@H](NC(=O)[C@H](CCCCN)NC(=O)CNC(=O)[C@H](CC(C)C)NC(=O)[C@@H](NC(=O)[C@@H]1CSSC[C@H](N)C(=O)N[C@@H](CO)C(=O)N[C@@H](CC(N)=O)C(=O)N[C@@H](CC(C)C)C(=O)N[C@@H](CO)C(=O)N[C@@H]([C@@H](C)O)C(=O)N1)C(C)C)C(=O)N[C@@H](CO)C(=O)N[C@@H](CCC(N)=O)C(=O)N[C@@H](CCC(=O)O)C(=O)N[C@@H](CC(C)C)C(=O)N[C@@H](Cc1c[nH]cn1)C(=O)N[C@@H](CCCCN)C(=O)N[C@@H](CC(C)C)C(=O)N[C@@H](CCC(N)=O)C(=O)N[C@H](C(=O)N[C@@H](Cc1ccc(O)cc1)C(=O)N1CCC[C@H]1C(=O)N[C@@H](CCCNC(=N)N)C(=O)N[C@H](C(=O)N[C@@H](CC(N)=O)C(=O)N[C@H](C(=O)NCC(=O)N[C@@H](CO)C(=O)NCC(=O)N[C@H](C(=O)N1CCC[C@H]1C(N)=O)[C@@H](C)O)[C@@H](C)O)[C@@H](C)O)[C@@H](C)O | – | – | – | 0.377 | […] |
| CC(C)C[C@H](NC(=O)[C@H](CCCCN)NC(=O)CNC(=O)[C@H](CC(C)C)NC(=O)[C@@H](NC(=O)[C@H](CS)NC(=O)[C@@H](NC(=O)[C@H](CO)NC(=O)[C@H](CC(C)C)NC(=O)[C@H](CC(N)=O)NC(=O)[C@H](CO)NC(=O)[C@@H](N)CS)[C@@H](C)O)C(C)C)C(=O)N[C@@H](CO)C(=O)N[C@@H](CCC(N)=O)C(=O)N[C@@H](CCC(=O)O)C(=O)N[C@@H](CC(C)C)C(=O)N[C@H]1CC(=O)NCCCC[C@@H](C(=O)N[C@@H](Cc2ccc(O)cc2)C(=O)N2CCC[C@H]2C(=O)N[C@@H](CCCN=C(N)N)C(=O)N[C@H](C(=O)N[C@@H](CC(N)=O)C(=O)N[C@H](C(=O)NCC(=O)N[C@@H](CO)C(=O)NCC(=O)N[C@H](C(=O)N2CCC[C@H]2C(N)=O)[C@@H](C)O)[C@@H](C)O)[C@@H](C)O)NC(=O)[C@H](Cc2c[nH]cn2)NC(=O)[C@H](CC(C)C)NC(=O)[C@H](CCCCN)NC1=O (H-CSNLSTCVLGKLSQELDKLHKYPRTNTGSGTP-NH2; lactam 17-21) | – | – | 0.05 | 0.18 | – |

The next lines start with results.

| Relative affinity [1] | ED50 [2] [nM] | Ki ([3]; hek293) [nM] | IC50 [4] [nM] | Compound | Ki [3] [nM] |
| --- | --- | --- | --- | --- | --- |
| 210 | 0.075 | – | – | CC(C)C[C@H](NC(=O)[C@H](CCCCN)NC(=O)CNC(=O)[C@H](CC(C)C)NC(=O)[C@@H](NC(=O)[C@H](CS)NC(=O)[C@@H](NC(=O)[C@H](CO)NC(=O)[C@H](CC(C)C)NC(=O)[C@H](CC(N)=O)NC(=O)[C@H](CO)NC(=O)[C@@H](N)CS)[C@@H](C)O)C(C)C)C(=O)N[C@@H](CO)C(=O)N[C@@H](CCC(N)=O)C(=O)N[C@@H](CCC(=O)O)C(=O)N[C@@H](CC(C)C)C(=O)N[C@H]1CC(=O)NCCCC[C@@H](C(=O)N[C@@H](Cc2ccc(O)cc2)C(=O)N2CCC[C@@H]2C(=O)N[C@@H](CCCN=C(N)N)C(=O)N[C@H](C(=O)N[C@@H](CC(N)=O)C(=O)N[C@H](C(=O)NCC(=O)N[C@@H](CO)C(=O)NCC(=O)N[C@H](C(=O)N2CCC[C@@H]2C(N)=O)[C@@H](C)O)[C@@H](C)O)[C@@H](C)O)NC(=O)[C@H](Cc2cn(N)cn2)NC(=O)[C@H](CC(C)C)NC(=O)[C@H](CCCCN)NC1=O | – |
| – | – | 0.069 | 0.408 | CCCC[C@H](NC(=O)[C@H](Cc1c[nH]cn1)NC(=O)[C@H](CC(C)C)NC(=O)[C@H](CCCCN)NC(=O)[C@H](CC(N)=O)NC(=O)[C@H](CC(C)C)NC(=O)[C@H](CCC(=O)O)NC(=O)[C@H](CCC(N)=O)NC(=O)[C@H](CO)NC(=O)[C@H](CC(C)C)NC(=O)[C@H](CCCCN)NC(=O)CNC(=O)[C@H](CC(C)C)NC(=O)[C@@H](NC(=O)[C@@H]1CSSC[C@H](N)C(=O)N[C@@H](CO)C(=O)N[C@@H](CC(N)=O)C(=O)N[C@@H](CC(C)C)C(=O)N[C@@H](CO)C(=O)N[C@@H]([C@@H](C)O)C(=O)N1)C(C)C)C(=O)N[C@@H](Cc1ccc(O)cc1)C(=O)N1CCC[C@H]1C(=O)N[C@@H](CCCN=C(N)N)C(=O)N[C@H](C(=O)N[C@@H](CC(N)=O)C(=O)N[C@H](C(=O)NCC(=O)N[C@@H](CO)C(=O)NCC(=O)N[C@H](C(=O)N1CCC[C@H]1C(N)=O)[C@@H](C)O)[C@@H](C)O)[C@@H](C)O (H-CSNLSTCVLGKLSQELNKLH[Nle]YPRTNTGSGTP-NH2; disulfide 1-7) | – |
| – | – | 0.023 | 0.326 | CC(C)C[C@H](NC(=O)[C@H](CCCCN)NC(=O)CNC(=O)[C@H](CC(C)C)NC(=O)[C@@H](NC(=O)[C@H](CS)NC(=O)[C@@H](NC(=O)[C@H](CO)NC(=O)[C@H](CC(C)C)NC(=O)[C@H](CC(N)=O)NC(=O)[C@H](CO)NC(=O)[C@@H](N)CS)[C@@H](C)O)C(C)C)C(=O)N[C@@H](CO)C(=O)N[C@@H](CCC(N)=O)C(=O)N[C@@H](CCC(=O)O)C(=O)N[C@@H](CC(C)C)C(=O)N[C@H]1CC(=O)NCCC[C@@H](C(=O)N[C@@H](Cc2ccc(O)cc2)C(=O)N2CCC[C@H]2C(=O)N[C@@H](CCCN=C(N)N)C(=O)N[C@H](C(=O)N[C@@H](CC(N)=O)C(=O)N[C@H](C(=O)NCC(=O)N[C@@H](CO)C(=O)NCC(=O)N[C@H](C(=O)N2CCC[C@H]2C(N)=O)[C@@H](C)O)[C@@H](C)O)[C@@H](C)O)NC(=O)[C@H](CCC(N)=O)NC(=O)[C@H](CC(C)C)NC(=O)[C@H](CCCCN)NC1=O | – |
| – | – | 0.069 | 0.249 | CC(C)C[C@H](NC(=O)[C@H](CCCCN)NC(=O)CNC(=O)[C@H](CC(C)C)NC(=O)[C@@H](NC(=O)[C@H](CS)NC(=O)[C@@H](NC(=O)[C@H](CO)NC(=O)[C@H](CC(C)C)NC(=O)[C@H](CC(N)=O)NC(=O)[C@H](CO)NC(=O)[C@@H](N)CS)[C@@H](C)O)C(C)C)C(=O)N[C@@H](CO)C(=O)N[C@@H](CCC(N)=O)C(=O)N[C@@H](CCC(=O)O)C(=O)N[C@@H](CC(C)C)C(=O)N[C@H]1CC(=O)NCCC[C@@H](C(=O)N[C@@H](Cc2ccc(O)cc2)C(=O)N2CCC[C@H]2C(=O)N[C@@H](CCCN=C(N)N)C(=O)N[C@H](C(=O)N[C@@H](CC(N)=O)C(=O)N[C@H](C(=O)NCC(=O)N[C@@H](CO)C(=O)NCC(=O)N[C@H](C(=O)N2CCC[C@H]2C(N)=O)[C@@H](C)O)[C@@H](C)O)[C@@H](C)O)NC(=O)[C@H](Cc2c[nH]cn2)NC(=O)[C@H](CC(C)C)NC(=O)[C@H](CCCCN)NC1=O (H-CSNLSTCVLGKLSQELDKLH[Orn]YPRTNTGSGTP-NH2; lactam 17-21) | – |
